Screening data deposited in PubChem by Sanford-Burnham Center for Chemical Genomics.
This is a sample that favours compounds with a hit; in the whole collection about 1.7% have one here.
STEP block = blocks human striatal-enriched tyrosine phosphatase. P54829. recombinant STEP, OMFP fluorogenic substrate, fluorescence. inhibition, % at 20 µM. 0.25% of 360,000 active. AID 588621;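 active = inhibition at 20 µM, scaled per plate between control wells, above about 37%, limit read from the data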;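 also: 0% = DMSO with enzyme and substrate and 100% = substrate only without enzyme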
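System: STEP phosphatase, cell-free reaction; Buffer or medium: Bis-Tris pH 6.0 buffer with DTT, detergent; Incubation: 20 min at room temperature, dark; Measured by: fluorescence, 480/540 nm.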
LMPTP block = LMPTP (human) inhibition; P24666; recombinant LMPTP-A, OMFP fluorogenic substrate, fluorescence intensity; inhibition, % at 20 µM; 0.22% of 360,000 active; AID 651560;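 active = compounds that cut the enzyme signal by at least half of the control window in the single-dose screen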;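 also: plate controls were DMSO wells with enzyme plus substrate for no effect and substrate without enzyme for full effect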
Target sequence (P24666 whole entry, looked up): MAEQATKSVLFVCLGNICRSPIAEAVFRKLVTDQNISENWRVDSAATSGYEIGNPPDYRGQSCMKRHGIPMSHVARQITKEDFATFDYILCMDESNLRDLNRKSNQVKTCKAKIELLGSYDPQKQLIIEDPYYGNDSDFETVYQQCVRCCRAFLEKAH
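Assay system: LMPTP-A, protein tyrosine phosphatase of low molecular weight / Medium: pH 6.0 Bis-Tris buffer with DTT and Triton X-100 / Schedule: 50 min enzyme reaction at room temperature, protected from light / Measured by: endpoint fluorescence intensity from OMFP dephosphorylation / Read-out basis: % inhibition relative to no-enzyme and uninhibited control wells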
SUMO1 PPI mod = modulators of human SUMO1-mediated protein-protein interactions. P63165. SUMO1 binding to a labelled peptide, TR-FRET, 1 h. inhibition, % at 20 µM. 0.33% of 360,000 active; in the data active = inhibition above about 37%
Target sequence (P63165 whole entry, looked up): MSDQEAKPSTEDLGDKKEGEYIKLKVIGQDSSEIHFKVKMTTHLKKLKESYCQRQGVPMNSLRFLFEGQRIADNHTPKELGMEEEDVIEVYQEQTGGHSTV
Scp1 inh = inhibitors of human Scp-1 phosphatase. 0.88% of 340,000 active. Q9GZU7. AID 493091. inhibition, % at 20 µM. Recombinant Scp1, phosphopeptide, malachite green phosphate absorbance;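 active = inhibition above about 50% at 20 µM, limit read from the data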;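 also: plate controls were DMSO wells with enzyme for no effect and wells lacking enzyme for full effect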
Target sequence (Q9GZU7 76-261 limits assumed): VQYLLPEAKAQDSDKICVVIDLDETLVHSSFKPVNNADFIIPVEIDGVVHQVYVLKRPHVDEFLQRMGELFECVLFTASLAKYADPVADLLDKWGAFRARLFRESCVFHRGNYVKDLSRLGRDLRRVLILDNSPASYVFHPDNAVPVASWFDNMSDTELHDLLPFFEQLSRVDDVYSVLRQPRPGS
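Times: enzyme reaction 45 min at room temperature, colour 5 min, stabilisation 30 min. Material: SCP-1 catalytic fragment, aa 76-261. Medium: Acidic Tris acetate buffer with magnesium and detergent. Signal: colorimetric free-phosphate detection, absorbance 630 nm. Read-out basis: % inhibition of SCP-1 phosphate liberation. Reagent: Phosphorylated 17-residue peptide substrate.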
DNMT1 block = DNMT1 (human) enzyme inhibition; P26358; DNMT1 molecular beacon, Hinp1I cleavage, fluorescence; inhibition (reported as % activation of signal), % at 10 µM; 0.83% of 360,000 active; AID 588458; in the data active = inhibition above about 50%
Starred values were filed as active, the others as inactive; x = not tested or not shown; + = active, no number.

SMILES	STEP block	LMPTP block	SUMO1 PPI mod	Scp1 inh	DNMT1 block
CCn1ccnc1CN(C)C(=O)CCc1nnc(CCC2CCCCC2)o1	-2	0	0	-4	0
COc1ccc(-c2sc3cc4c(cc3c2C#CC2(O)CCCCC2)OCO4)cc1	-2	3	1	0	-21
COc1ccc2nc3cc(Cl)ccc3c(Nc3ccc(O)c(CN4CCN(C)CC4)c3)c2c1	6	22	-65	-10	68*
CCOC(=O)C1C(C(=O)OC)=C(c2ccc(OC)cc2)c2ccccc2N1S(=O)(=O)C(F)(F)F (stereo unspecified)	0	1	-20	-1	3
Cc1ccc(NC(=O)C(=O)NCCCN2CCCC2=O)cc1	-1	0	0	2	1
CCC(=O)OC1(C)C(=O)C2=COC(c3ccc(OC)cc3)=CC2=C(Br)C1=O (stereo unspecified)	-1	4	50*	-7	-4
CCOc1cc(C(=O)OCC(=O)c2c(C)[nH]c3ccccc23)ccc1OCC(=O)N1CCOCC1	2	-1	39*	-9	-1
O=C(CC1CCCCC1)NCCS(=O)(=O)N1CCN(c2ccccc2)CC1	0	1	0	10	3
O=c1/c(=C\c2cccc(O)c2)sc2nc(-c3ccccc3)c(-c3ccccc3)n12	-2	7	-6	-4	-9
C[N+]12CCCCC1C(COC(=O)c1ccc3c(c1)OCO3)CCC2 (stereo unspecified)	2	-1	1	106*	2
CC1(C)Cc2c(sc(NC(=O)COc3cccc4ccccc34)c2C#N)C(C)(C)N1	69*	4	-43	-11	26
CC1(C(=O)NS(=O)(=O)c2cccc(Cl)c2)CCN1C(=O)c1cccc2ccccc12 (stereo unspecified)	2	-3	5	x	3
CN(CC(=O)Nc1c(Cl)cccc1Cl)C(=O)Cc1cccs1	0	0	-4	0	-8
COc1cc(/C=C2/C(=O)NN(c3ccc(Cl)c(Cl)c3)C2=O)cc([N+](=O)[O-])c1O	9	6	9	92*	10
C[C@@H]1NC(=O)N(c2ccc(F)cc2)C1=O	1	-4	-2	-15	4
O=C1c2c(-c3ccc(Br)cc3)noc2CCN1Cc1cn(-c2ccc(Cl)cc2)nn1	x	3	-2	x	x
Nc1[nH]c(C(=O)c2ccccc2)c(-c2ccccc2C(F)(F)F)c1C(=O)NCCc1cccs1	x	0	0	x	x
Cc1oc2c(C)c3oc(=O)c(CCC(=O)O)c(C)c3cc2c1-c1ccccc1	2	4	38*	18	3
Cc1cc(C)c(S(=O)(=O)Nc2nccs2)c(C)c1	-1	-1	43*	-10	1
Cn1cnnc1SCC(=O)Nc1ccc(OCc2ccccc2)cc1	1	2	67*	-4	-10
Cc1ccc(N2C(=S)SC3CS(=O)(=O)CC32)cc1 (stereo unspecified)	1	1	47*	-5	-1
Fc1ccc(Nc2nnc(-c3ccncc3)s2)cc1Cl	-1	9	43*	x	0
C/C(=N/NC(=O)c1cc(O)c(O)c(O)c1)c1ccc([N+](=O)[O-])cc1	1	10	-16	50*	11
O=C(NCCOc1ccccc1)c1ccccc1SCC(=O)N1CCCC1	2	-2	0	-5	1
O=C(Nc1ccccc1)C1Cc2c(-c3ccc4c(c3)OCO4)ccnc2O1 (stereo unspecified)	-3	1	5	x	5
SMILES	STEP block	LMPTP block	SUMO1 PPI mod	Scp1 inh	DNMT1 block
O=C(O)CCCN1C(=O)/C(=C\c2ccco2)SC1=S	12	2	29	29	58*
C[C@@H]1CN([C@H](C)CO)C(=O)CCCn2nncc2CO[C@@H]1CN(C)C(=O)c1cc(-c2ccccc2)on1	3	6	-1	x	4
CCN(CC)c1ccc2cc(C(C)=O)c(=O)oc2c1	-19	2	-19	-8	27
COc1ccccc1N(CC(=O)NC1CCCC1)C(=O)c1oc(C(C)(C)C)cc1C	1	1	-3	-3	-4
O=C(O)c1cc(N2N=C(C(F)(F)F)/C(=C/C=C/c3ccco3)C2=O)ccc1Cl	94*	78*	105*	69*	84*
CC1CCN(CC(=O)Nc2cccc(Cl)c2)CC1	-3	0	1	0	0
CCOc1ccccc1/C=C/c1nc2ccccc2[nH]c1=O	1	2	-10	-7	81*
Cc1ccc(-c2ccc(/C=C3/NC(=O)NC3=O)o2)cc1[N+](=O)[O-]	1	1	4	1	-2
COc1ccc(/C(C)=N/NC(=O)c2nnn(-c3nonc3N)c2-c2ccccc2)cc1	29	52*	2	14	24
O=[N+]([O-])c1cc([N+](=O)[O-])c2oc(-c3ccccc3)c(Br)c2c1O	16	9	43*	-12	-6
CC1(C)CC[C@]2(C(=O)n3ccnc3)CC[C@]3(C)[C@H](C(=O)C=C4[C@@]5(C)C=C(C#N)C(=O)C(C)(C)[C@@H]5CC[C@]43C)[C@@H]2C1	2	-2	44*	15	60*
CN(Cc1ccccc1)C(=O)c1ccc(NC(=O)Cc2ccc(NC(=O)C3CCCN(C(=O)c4ccccc4)C3)cc2)cc1 (stereo unspecified)	1	0	-4	-4	-5
CC(C)CC(=O)c1c[nH]c(C(=O)NCCCN2CCOCC2)c1	1	-1	45*	-8	3
COc1cc(/C=C2\C(C)=C(C#N)c3nc(N)c(C#N)c(C)c32)ccc1OCC(=O)O	0	10	45*	0	-3
COC(=O)c1cc(=O)nc2sc3ccccc3n12	-3	0	2	0	4
CSc1ccc(/C=N/Nc2cccc(C(=O)O)c2)cc1	60*	14	70*	81*	105*
O=c1ccc2cc3c4c(c2o1)CCCN4CCC3	-11	31	15	-8	28
CC(C)[C@H]1CN=C2N(C[C@H](C)NC(=O)CCC3CCCCC3)[C@H](Cc3ccc(O)cc3)CN21	23	13	53*	10	-1
CCOc1cc(/C=C\c2nc(O)c([N+](=O)[O-])c(=O)[nH]2)ccc1OC(C)C	0	-1	-12	-2	4
CC(C)CCN1CCC(n2nccc2NC(=O)c2ccc3c(c2)OCO3)CC1	-1	-2	1	-6	1
Cc1ccc(/C=N/NC(=O)c2ccc(NC(=O)c3ccc(Cl)cc3)cc2)o1	3	41	4	3	27
CCc1ccc(/C=C2/SC(=S)N(CCC(=O)Nc3ccc(C(=O)O)cc3)C2=O)cc1	26	62*	85*	x	11
COc1ccc(Cc2nnc(SC)[nH]c2=O)cc1OC	1	-1	42*	-5	1
COCCN(C(=O)COC(=O)COc1ccc2c(c1)CCC2)c1c(N)n(Cc2ccccc2)c(=O)[nH]c1=O	-3	-1	6	-1	0
O=C1c2nc3ccccn3c2C(=O)N1Cc1ccccc1	2	1	39*	-3	-11
Cn1nc2c(c1C(=O)N1CCCC(C(=O)c3cc(F)ccc3F)C1)CCCC2 (stereo unspecified)	-2	-2	2	-2	5
